The values below come from ChEMBL document CHEMBL5338759, “N-Phenyl-1-(phenylsulfonyl)-1H-1,2,4-triazol-3-amine as a New Class of HIV-1 Non-nucleoside Reverse Transcriptase Inhibitor” (J Med Chem, 2023).

Data set [1] can be described thus: Acute toxicity in BALB/c mouse assessed as body weight gain at 2000 mg/kg, IG measured for 14 days. It counts as organism-based. The settings on record: in vivo, po, 336 h, time 14 day. The method, boiled down:
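Male Balb/C mice, 5–6 weeks old and 19–21 g, were deprived of food and water for 1.5–2 h. They were given a single intragastric 2000 mg/kg dose at 0.5 ml/20 g, prepared just before use. Controls received 0.5 ml of 1% starch gel intragastrically. There were 5 mice per group, observed for 14 days for condition and weight; weight was compared by Šídák's multiple comparisons test.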

Data set [2] in a line: Subacute toxicity in BALB/c mouse assessed as body weight gain at 25 to 250 mg/kg, IG measured daily for 30 days. It counts as organism-based. The settings on record: in vivo, po, 720 h, dose 25-250 mg/kg, time 30 day. Summed up: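 Male Balb/C mice (17 per group, initial weight 20.9 ± 0.8 g) were dosed intragastrically once daily for 30 days at 25 or 250 mg/kg. Doses were given as 2.5 or 25 mg/ml suspensions in 1% starch gel at 0.2 ml per 20 g; controls received starch gel alone. Weight, coat, mucous membranes and excretion were recorded throughout.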

Data set [3] in a line: Subacute toxicity in BALB/c mouse assessed as pathological change in stomach at 25 to 250 mg/kg, IG measured daily for 30 days by H and E staining based histological analysis. The settings on record: in vivo, po, 720 h, dose 25-250 mg/kg, time 30 day. It counts as organism-based. The method, boiled down: (§1)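 Male Balb/C mice (17 per group) received 25 or 250 mg/kg intragastrically in 1% starch gel once daily for 30 days, against starch gel controls. Internal organs were examined macroscopically after the study. Sections were paraffin-embedded and stained with hematoxylin and eosin.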

The nature of data set [4]: Subacute toxicity in BALB/c mouse assessed as reduction in alkaline phosphatase level at 250 mg/kg, IG measured daily for 30 days. Conditions: in vivo, po, 720 h, time 30 day; call rule not given here. The format is organism-based. Summed up:
(§2)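 Dosing was daily intragastric 25 or 250 mg/kg in 1% starch gel (0.2 ml/20 g) for 30 days in male Balb/C mice, 17 per group, with starch gel controls. After the final dose, mice were fasted for 2 h with water available, then bled. Serum was clotted for 30 min at room temperature and centrifuged at 3500 rpm. Total protein, urea, creatinine, AST, ALT and alkaline phosphatase were assayed and compared by Mann-Whitney with Holm-Šídák, p < 0.05.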

The nature of data set [5]: Subacute toxicity in BALB/c mouse assessed as effect on liver weight at 25 to 250 mg/kg, IG measured daily for 30 days. It counts as organism-based. Conditions: in vivo, po, 720 h, dose 25-250 mg/kg, time 30 day.
Data set [6] in a line: Subacute toxicity in BALB/c mouse assessed as effect on kidney weight at 25 to 250 mg/kg, IG measured daily for 30 days. The format is organism-based. The settings on record: in vivo, po, 720 h, dose 25-250 mg/kg, time 30 day.
The nature of data set [7]: Subacute toxicity in BALB/c mouse assessed as pathological change in spleen at 25 to 250 mg/kg, IG measured daily for 30 days by H and E staining based histological analysis. Conditions: in vivo, po, 720 h, dose 25-250 mg/kg, time 30 day. It counts as organism-based. Summed up: as §1
Data set [8] can be described thus: Subacute toxicity in BALB/c mouse assessed as effect on pancreas weight at 25 to 250 mg/kg, IG measured daily for 30 days. It counts as organism-based. Conditions: in vivo, po, 720 h, dose 25-250 mg/kg, time 30 day.
Data set [9] is described as follows: AUC (0 to infinity) in BALB/c mouse plasma at 250 mg/kg, IG measured at 0.5 to 24 hrs by HPLC-MS analysis. The format is ADME, organism-based. Details: time 0.5-24 hrs, dose 250 mg/kg, route ig. Conditions: in vivo, po. The method, boiled down: (§3)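 Mice averaging 20 g (24 animals) were fasted 1 h before and 1 h after dosing. They received 250 mg/kg as 0.5 ml suspension in 1% CMC, 0.05% Tween 80 by intragastric intubation. Blood and brain were taken after decapitation at 0.5, 1, 2, 3, 5, 8 and 24 h (3 per time point). Plasma was frozen at -20°C and brain at -120 °C. Quantification was by UPLC-HRMS (ESI+, EIC m/z 476.0691) against plasma-matrix standards. Parameters were derived by noncompartmental analysis; LLOQ 5 ng/ml, with values below it set to 2.5.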

Data set [10] can be described thus: Selectivity ratio of IC50 for antiviral activity against wild type HIV1 IIIB infected in human TZM-bl cells to IC50 for antiviral activity against HIV1 harboring A17 mutant infected in human TZM-bl cells. Conditions: human immunodeficiency virus 1. It counts as toxicity, cell-based. The method, boiled down: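 TZM-bl cells (2x10⁵/mL) with 15 µg/mL DEAE-dextran were infected with HIV-1 IIIB, A17 (K103N/Y181C) IIIB variant, or NL4-3-based NNRTI-resistant mutants. Compound was present at 0.05–500 nM (DMSO held constant, 0.005% or 0.05%) for 48 hr at 37°C, 5% CO₂.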

A short description of data set [11]: Safety index, ratio of TC10 for neurotoxicity in mouse primary neurons assessed as loss of MAP-2 intensity to EC50 for antiviral activity against wild type HIV1 IIIB infected in human TZM-bl cells. It counts as toxicity, cell-based. Summed up:
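Primary neuronal cultures from cortex/hippocampus of E16 CD1 mouse embryos (>95% neurons). Cells were then methanol:acetic acid-fixed and MAP-2 stained, and intensity was image-quantified. S-index = TC10/(100×EC50 vs HIV-1 IIIB in TZM-bl).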

Data set [12] relates to Human immunodeficiency virus 1. Description: Antiviral activity against HIV1 harboring Y181C mutant infected in human TZM-bl cells. It counts as functional, organism-based. Conditions: Human immunodeficiency virus 1, TZM-bl. Summed up:
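TZM-bl cells (2x10⁵/mL) were infected with mutant virus in the presence of 15 µg/mL DEAE-dextran. A17 (IIIB variant) was grown in H9 cells; the other mutants were NL4-3-based plasmids transfected into 293T cells, then expanded in H9 cells. Compounds were tested at 0.05–500 nM (DMSO constant within an assay) for 48 hr at 37°C. Read-out was luciferase RLU from lysed cells, with at least 6 replicates over multiple days.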

For data set [13], the system named is Human immunodeficiency virus 1. Description: Antiviral activity against wild type HIV1 IIIB infected in human TZM-bl cells. The format is functional, organism-based. Conditions: Human immunodeficiency virus 1, IIIB. The method, boiled down: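 TZM-bl cells (2x10⁵/mL) infected with HIV-1 IIIB grown in H9 cells, with 15 µg/mL DEAE-dextran; serial dilutions from 10 mM DMSO stocks, DMSO held constant (0.005% or 0.05%); 37°C, 5% CO₂, 48 hr; cells lysed, luciferase RLU read.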

In data set [14] the test system is Human immunodeficiency virus 1. The experiment in a line: Antiviral activity against HIV1 harboring L100I/K103N double mutant infected in human TZM-bl cells. The format is functional, organism-based. The settings on record: Human immunodeficiency virus 1, TZM-bl.
The nature of data set [15]: Subacute toxicity in BALB/c mouse assessed as reduction in hemoglobin level at 25 to 250 mg/kg, IG measured daily for 30 days. The format is organism-based. Conditions: in vivo, po, 720 h, dose 25-250 mg/kg, time 30 day.
The nature of data set [16]: AUC (0 to 24 hrs) in BALB/c mouse brain at 250 mg/kg, IG measured at 0.5 to 24 hrs by HPLC-MS analysis. Also noted: dose 250 mg/kg, time 0.5-24 hrs, route ig. The format is ADME, organism-based. Conditions: po. The method, boiled down:
as §3

Data set [17] is described as follows: Subacute toxicity in BALB/c mouse assessed as reduction in total protein level at 25 to 250 mg/kg, IG measured daily for 30 days. It counts as organism-based. Conditions: in vivo, po, 720 h, dose 25-250 mg/kg, time 30 day. The method, boiled down:
as §2

Data set [18] is described as follows: Subacute toxicity in BALB/c mouse assessed as reduction in hematocrit level at 25 to 250 mg/kg, IG measured daily for 30 days. It counts as organism-based. The settings on record: in vivo, po, 720 h, dose 25-250 mg/kg, time 30 day.
Data set [19] in a line: Subacute toxicity in BALB/c mouse assessed as effect on lung weight at 25 to 250 mg/kg, IG measured daily for 30 days. It counts as organism-based. Conditions: in vivo, po, 720 h, dose 25-250 mg/kg, time 30 day.
Data set [20] in a line: Subacute toxicity in BALB/c mouse assessed as effect on thymus weight at 25 to 250 mg/kg, IG measured daily for 30 days. It counts as organism-based. The settings on record: in vivo, po, 720 h, dose 25-250 mg/kg, time 30 day.
Data set [21] can be described thus: Subacute toxicity in BALB/c mouse assessed as reduction in reticulocytes count at 25 to 250 mg/kg, IG measured daily for 30 days. The format is organism-based. Conditions: in vivo, po, 720 h, dose 25-250 mg/kg, time 30 day.

As usually defined, the AUC is concentration integrated over time. Broadly, the IC50 is the concentration that inhibits the measured activity by half. What is called AUC(0-t) is exposure summed from dosing to a finite time, without extrapolation to infinity. A higher AUC(0-t) goes with more exposure. Take `N#C/C=C/c1ccc2c(S(=O)(=O)n3nc(Nc4ccc(C#N)c(Cl)c4)nc3N)cccc2c1`: the Activity entry in data set [1], in [2], in [3], in data set [4], in data set [5] and in data set [6] was “Non-Toxic” each time. In addition, the Activity result in [7], in [8], in data set [15], in data set [17], in data set [18] and in data set [19] was “Non-Toxic” throughout. Further, the Activity entry in data set [20] and in data set [21] was “Non-Toxic” each time. Further, in [9], the area under the curve (AUC) is 427.7 µg·h/mL. Besides, in data set [10], the “Ratio IC50” value is recorded as 5.6. Also, the Ratio entry in data set [11] is given as “Not Active”. Further, the results for the IC50 in data set [12], in [13] and in [14] were 3.7 nM, 0.24 nM and 1050 nM, respectively. In data set [16], this compound had an AUC(0-t) of 142 µg·h/mL.
